Read-outs that look alike come from different tables or passages of the source.
Columns and labels:
[1] = type: in vivo; conditions: rat, plasma, iv, 20 nmol/kg
Procedure, shortened: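 Sprague–Dawley rats (200–300 g) were dosed at 20 nmol/kg i.v. or s.c. Blood (200 µL) was drawn at 2, 6, 10, 24, 30 and 48 h, processed to plasma, extracted and analysed by UPLC-MS. Quantification used a calibration curve from spiked plasma, and parameters came from non-compartmental analysis. Groups were n = 4 for s.c., and n = 3 or 1 for i.v.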

[2] = after i.v. administration; cited from earlier work
[3] = in rats; cited from earlier work
[4] = PET imaging of 89Zr tracer, 17 MBq/kg; type: in vivo, rat
Procedure, shortened: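 Sprague–Dawley rats (200–300 g) received the 89Zr tracer (formulated at 5 MBq/nmol) i.v. or s.c. at 17 MBq/kg (3 nmol/kg). They were PET-imaged under 2–3% isoflurane/O2 at 4, 8, 24, 72 and 168 h, with a 350–650 keV window. Scans ran 15 min (4, 8 h), 20 min (24 h), 30 min (72 h) and 60 min (168 h), followed by a 323 s Co-57 transmission scan for attenuation correction. Images were decay-corrected to injection and reported as %ID/g.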

CC[C@H](C)[C@H](NC(=O)[C@H](Cc1ccccc1)NC(=O)[C@H](CCC(=O)O)NC(=O)[C@H](CCCNC(=N)N)NC(=O)[C@H](C)NC(=O)[C@H](C)NC(=O)[C@H](CCC(N)=O)NC(=O)[C@H](CCC(=O)O)NC(=O)[C@H](CCC(=O)O)NC(=O)[C@H](CC(C)C)NC(=O)[C@H](Cc1ccc(O)cc1)NC(=O)[C@H](CO)NC(=O)[C@H](CO)NC(=O)[C@@H](NC(=O)[C@H](CC(=O)O)NC(=O)[C@H](CO)NC(=O)[C@@H](NC(=O)[C@H](Cc1ccccc1)NC(=O)[C@@H](NC(=O)CNC(=O)[C@H](CCC(=O)O)NC(=O)[C@H](C)NC(=O)CCc1c[nH]cn1)[C@@H](C)O)[C@@H](C)O)C(C)C)C(=O)N[C@@H](C)C(=O)N[C@@H](Cc1c[nH]c2ccccc12)C(=O)N[C@@H](CC(C)C)C(=O)N[C@H](C(=O)N[C@@H](CCCNC(=N)N)C(=O)NCC(=O)N[C@@H](CCCNC(=N)N)C(=O)N[C@@H](CCCCNC(=O)COCCOCCNC(=O)COCCOCCNC(=O)CC[C@H](NC(=O)CCCCCCCCCCCCCCCCC(=O)O)C(=O)O)C(=O)NCC(=O)NCC(=O)N[C@@H](CO)C(=O)N[C@@H](CCCCNc1c(NCCCCCN(O)C(=O)CCC(=O)NCCCCCN(O)C(=O)CCC(=O)NCCCCCN(O)C(C)=O)c(=O)c1=O)C(=O)O)C(C)C [compound 2]
half-life [1]: 8.4 h

semaglutide
half-life [2]: 7 to 12 h
plasma metabolite exposures [3]: 1–7%

CC[C@H](C)[C@H](NC(=O)[C@H](Cc1ccccc1)NC(=O)[C@H](CCC(=O)O)NC(=O)[C@H](CCCNC(=N)N)NC(=O)[C@H](C)NC(=O)[C@H](C)NC(=O)[C@H](CCC(N)=O)NC(=O)[C@H](CCC(=O)O)NC(=O)[C@H](CCC(=O)O)NC(=O)[C@H](CC(C)C)NC(=O)[C@H](Cc1ccc(O)cc1)NC(=O)[C@H](CO)NC(=O)[C@H](CO)NC(=O)[C@@H](NC(=O)[C@H](CC(=O)O)NC(=O)[C@H](CO)NC(=O)[C@@H](NC(=O)[C@H](Cc1ccccc1)NC(=O)[C@@H](NC(=O)CNC(=O)[C@H](CCC(=O)O)NC(=O)[C@H](C)NC(=O)CCc1c[nH]cn1)[C@@H](C)O)[C@@H](C)O)C(C)C)C(=O)N[C@@H](C)C(=O)N[C@@H](Cc1c[nH]c2ccccc12)C(=O)N[C@@H](CC(C)C)C(=O)N[C@H](C(=O)N[C@@H](CCCNC(=N)N)C(=O)NCC(=O)N[C@@H](CCCNC(=N)N)C(=O)N[C@@H](CCCCNC(=O)COCCOCCNC(=O)COCCOCCNC(=O)CC[C@H](NC(=O)CCCCCCCCCCCCCCCCC(=O)O)C(=O)O)C(=O)NCC(=O)NCC(=O)N[C@@H](CO)C(=O)N[C@@H](CCCCNc1c(NCCCCCN(O)C(=O)CCC(=O)NCCCCCN(O)C(=O)CCC(=O)NCCCCCN(O)C(C)=O)c(=O)c1=O)C(=O)O)C(C)C [[89Zr]2, metal not drawn]
initial dose trapped in the subcutis ([4]; PET, s.c., after 168 h): 10%
tissue uptake at 168 h ([4]; rat, kidney, iv, 3 nmol/kg, total radioactivity): ~7 %ID/g

Source: article PMC9380726 (ACS Pharmacology & Translational Science, 2022)
